Measured values from different studies.
Compare with care: the assays were run in different laboratories.
Target: Serine/threonine-protein kinase Sgk2 (SGK2, Homo sapiens, UniProt Q9HBY8)
Sequence (Q9HBY8 1-367, as in one of the studies): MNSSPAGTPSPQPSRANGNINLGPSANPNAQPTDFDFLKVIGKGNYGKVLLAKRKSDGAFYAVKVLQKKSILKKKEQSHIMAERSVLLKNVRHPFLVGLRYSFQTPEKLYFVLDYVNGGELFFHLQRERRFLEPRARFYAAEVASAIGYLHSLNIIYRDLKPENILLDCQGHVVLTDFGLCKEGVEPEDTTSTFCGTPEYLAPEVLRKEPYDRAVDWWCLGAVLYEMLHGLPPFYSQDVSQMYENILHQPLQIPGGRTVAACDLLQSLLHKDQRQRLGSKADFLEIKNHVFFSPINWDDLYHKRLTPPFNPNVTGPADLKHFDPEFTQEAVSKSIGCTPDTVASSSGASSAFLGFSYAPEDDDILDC

CCOC(=O)c1cc2cc(-c3cc(C(=O)NCc4ccc(C(=O)O)cc4)nn3C)ccc2[nH]1  remaining binding (cell-free assay; competition with immobilised ligand; 0.1 µM): 100%
C[C@@H]1CCN(c2nccc(-c3cnn4ncccc34)n2)C1  remaining binding (binding; 1 µM): 81%
O=C(c1ccc(Nc2ncc(Cl)c(-c3cc4ccccc4s3)n2)cc1)N1CCC(N2CCCC2)CC1  remaining binding (binding; competition with immobilised ligand; 1 µM): 48%
COCCOc1nc(-c2ccc(Cl)nc2)nc2c1CN(C(=O)c1ncn3ccccc13)CC2  remaining binding (cell-free assay; competition with immobilised ligand; 0.1 µM): 88%
O=C(NCCCN1CCOCC1)c1ccc(Nc2ncc(Cl)c(-c3ccc(Cl)s3)n2)cc1  remaining binding (binding; competition with immobilised ligand; 1 µM): 100%
C=CC(=O)N1CCC(C(=O)NCC(=O)N2CCN(c3nc(-c4cnc(N)nc4C(F)F)nc(N4CCOCC4)n3)CC2)CC1  remaining binding (binding; competition with immobilised ligand; 1 µM): 86%
CNC(=O)[C@@H]1CC[C@@H](n2c(-c3ccc4cnccc4c3)nc3ccc(C(=O)NCc4cccc(C(N)=O)c4)cc32)C1  remaining binding (binding; competition with immobilised ligand; 1 µM): 100%
COc1ccc2c(c1)O[C@H](c1ccc(OC)c(OC)c1)C[C@@H]2NC(=O)C1(c2ccc3c(c2)OC(F)(F)O3)CC1  remaining binding (cell-free assay; competition with immobilised ligand; 1 µM): 100%
COc1cnc(Nc2cccc(S(N)(=O)=O)c2)nc1N1CCN(c2ccccc2)C(=O)C1  remaining binding (binding; competition with immobilised ligand; 1 µM): 83%
CN(C)c1nccc(-c2cnc3ncccn23)n1  remaining binding (binding; 1 µM): 81%
O=C(c1ccc(Nc2nccc(-c3cc4ccccc4s3)n2)cc1)N1CCC(N2CCCC2)CC1  remaining binding (binding; competition with immobilised ligand; 1 µM): 47%
c1cncc(-c2cccc(Nc3nccc(NC4CCCCC4)n3)c2)c1  remaining binding (binding; competition with immobilised ligand; 10 µM): 95%
O=C(NCC1CCOCC1)c1n[nH]cc1NC(=O)c1c(F)cccc1F  remaining binding (binding; competition with immobilised ligand; 1 µM): 94%
Cc1cnn2ncc(-c3ccnc(N(C)C)n3)c2c1  remaining binding (binding; 1 µM): 84%
Nc1ncc2c(n1)-c1c([nH]c3ccc(C#CC4CC4)cc13)CCCC2  remaining binding (binding; competition with immobilised ligand; 1 µM): 96%
O=C(Nc1cccnn1)N1CC(C/C=C/c2cncc(Oc3ccc(C(F)(F)F)cn3)n2)C1  remaining binding (cell-free assay; competition with immobilised ligand; 1 µM): 74%
F[C@@H]1CCN(c2nccc(-c3cnn4ncccc34)n2)C1  remaining binding (binding; 1 µM): 92%
CC(=O)N1CCC(c2ccc(C(=O)NC(=N)N)cc2C(F)(F)F)CC1  remaining binding (cell-free assay; competition with immobilised ligand; 1 µM): 100%
c1cnn2ncc(-c3ccnc(N4CCC45COC5)n3)c2c1  remaining binding (binding; 1 µM): 65%
CC1=C(C#N)[C@@H](c2ccc3[nH]nc(C)c3c2)C(C#N)=C(c2ccc(Cl)cc2)N1  remaining binding (cell-free assay; competition with immobilised ligand; 1 µM): 100%
CN(CCCC(F)(F)F)c1nccc(-c2cnn3ncccc23)n1  remaining binding (binding; 1 µM): 93%
